Legend:
Assay type in all cases: functional
Rattus norvegicus [1] = experiment: Percent change in total plasma cholesterol in hypercholesterolemic rats dosed at 100 mg/kg/day for 8 days
Rattus norvegicus [2] = experiment: Percent change in triglycerides in hypercholesterolemic rats at a dose of 100 mg/kg/day for 8 days
Rattus norvegicus [3] = experiment: Percent change in total plasma cholesterol following oral administration of compound in normal chow-fed rats at 100 mg/kg/day for 4 days
Outline: (§1)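 Chow-fed male Sprague–Dawley CD rats, 60–80 g, gavaged 100 mg/kg/day for 4 days in 1.3% Tween 80/0.25% CMC. Fasted overnight, bled 24 h after the last dose. Total cholesterol and glycerol-blanked triglycerides read enzymatically; lipoproteins by FPLC with cholesterol per fraction. % change versus control; six per group, p < 0.05.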

Rattus norvegicus [4] = experiment: Percent change in high-density lipoprotein cholesterol in hypercholesterolemic rats dosed at 100 mg/kg/day for 8 days
Rattus norvegicus [5] = experiment: Percent change in triglycerides following oral administration of compound in normal chow-fed rats at 100 mg/kg/day for 4 days; outline: as §1
Rattus norvegicus [6] = experiment: Percent change in high-density lipoprotein cholesterol following oral administration of compound in normal chow-fed rats at 100 mg/kg/day for 4 days; outline: as §1
Rattus norvegicus [7] = experiment: Percent change in low-density lipoprotein cholesterol following oral administration of compound in normal chow-fed rats at 100 mg/kg/day for 4 days; outline: as §1
Rattus norvegicus [8] = experiment: Percent change in very low-density lipoprotein cholesterol following oral administration of compound in normal chow-fed rats at 100 mg/kg/day for 4 days; outline: as §1

Row | Structure (SMILES) | Change (Rattus norvegicus [1]) [%] | Change (Rattus norvegicus [2]) [%] | Change (Rattus norvegicus [3]) [%] | Change (Rattus norvegicus [4]) [%] | Change (Rattus norvegicus [5]) [%] | Change (Rattus norvegicus [6]) [%] | Change (Rattus norvegicus [7]) [%] | Change (Rattus norvegicus [8]) [%]
1 | CCN1C(=S)N(CC(C)C)C(=O)C1c1ccccc1 (configuration not stated) | 7 | 92 | -8.4 | 156 | -1.6 | -3.1 | -9.3 | 33.3
2 | CCN1CCC(=O)N(c2ccccc2F)C1=S | 21 | -26 | 48.7 | 72 | -4 | 55.3 | -4 | 20.1
3 | CCc1cccc(C)c1N1C(=O)CN(CC)C1=S | -19 | -10 | 52.8 | 112 | -8.2 | 61.9 | -6.5 | -29.2
4 | CON1CC(=O)N(c2cc(Cl)ccc2C)C1=S | 41 | -62 | 134.4 | 160 | -10.8 | 102.4 | 87.5 | 249.5
5 | CN1OCC(=O)N(C(c2ccccc2)c2ccccc2)C1=S | 22 | 9 | 17.6 | 60 | -44.1 | 33.7 | 43.8 | -29.3
6 | CCN1CC(=O)N(c2cc(C)ccc2C)C1=S | 49 | -6 | 26.4 | 124 | -2.5 | 31.9 | -8.3 | 31.3
7 | CN1CC(=O)N(c2c(Cl)cccc2Cl)C1=S | 4.6 | -43 | 83.9 | 92 | -33.3 | 109.3 | 39.6 | -3.3
8 | CCN1CC(=O)N(c2ccccc2C)C1=S | 76.5 | 38 | 52.1 | 164 | -25 | 54.3 | 18.7 | 0
9 | CN1CC(=O)N(c2ccc3c(c2)CCC3)C1=S | -3 | -26 | 26 | 112 | -0.9 | 46 | -40.3 | 26.3
10 | CCN1CCC(=O)N(c2c(C)cccc2Cl)C1=S | 23 | -16 | 45.4 | 199 | -35.7 | 45.5 | -1.1 | -5.3
11 | Cc1ccc(Cl)cc1N1C(=O)CON(C)C1=S | 5.7 | -10 | 85.7 | 236 | -26.2 | 83.5 | 29.9 | 23.1
12 | CCN1CC(=O)N(c2c(C)cccc2C)C1=S | -28 | -23 | 106.7 | 181 | -12.8 | 93.6 | 43.8 | 13
13 | CCN1CCC(=O)N(c2ccccc2C(C)C)C1=S | 44 | -31 | 59.2 | 108 | -12.4 | 67.8 | 9.8 | 35.2
14 | CCN1C(=O)C(=O)N(c2c(C)cccc2C)C1=S | -21 | -48 | 138.2 | 186 | -32.8 | 114.4 | 73.2 | 409.7
